Assay results taken from ChEMBL document CHEMBL1123109, “Alkyl esters of 3-adenin-9-yl-2-hydroxypropanoic acid: a new class of broad-spectrum antiviral agents” (1985).
Converted amounts (≈) assume the structure as drawn.

Columns and labels:
Format in all cases: functional
[1] = system: Vesicular stomatitis virus; assay: Inhibition of Vesicular stomatitis virus induced cytopathicity in BALB/3T3 cells.; conditions: in Mus musculus
In short: (§1)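 Vesicular stomatitis virus was inoculated at 100 CCID50 (100× the dose infecting 50% of cells) in each cell type: human embryonic skin-muscle fibroblasts, LR-strain trisomy-21 fibroblasts, HEp-2, CV-1, BS-C-1, Balb/3T3, RK13, human kidney, HeLa and Vero. CPE was read at 1–2 days in every cell type, once complete in untreated infected controls. The MIC is the concentration giving a 50% reduction in cytopathogenicity.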

[2] = system: Vesicular stomatitis virus; assay: Inhibition of Vesicular stomatitis virus induced cytopathicity in BS-C-1 cells.; in short: as §1
[3] = system: Vesicular stomatitis virus; assay: Inhibition of Vesicular stomatitis virus induced cytopathicity in CV-1 cells.; in short: as §1
[4] = system: Vesicular stomatitis virus; assay: Inhibition of Vesicular stomatitis virus induced cytopathicity in E6SM cells.; in short: as §1
HK = assay: Minimum inhibitory concentration which is required to reduce virus-induced cytopathogenicity by 50% against Vesicular stomatitis virus in human kidney,; in short: as §1
[5] = system: Vesicular stomatitis virus; assay: Inhibition of Vesicular stomatitis virus induced cytopathicity in HEp-2 cells.; in short: as §1
Coxsackievirus B4 = assay: Inhibition of Coxsackie B4 virus induced cytopathicity in HeLa cells.; conditions: Enterovirus B
[6] = system: Vesicular stomatitis virus; assay: Inhibition of Vesicular stomatitis virus induced cytopathicity in HeLa cells.; in short: as §1
HeLa = assay: Cytotoxic concentration against HeLa cells.; conditions: Homo sapiens
In short: (§2)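 Uninfected cells were incubated with compound for the same duration as the matching antiviral assay. The minimum cytotoxic concentration is the lowest one causing a microscopically detectable change in normal cell morphology.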

PRK = assay: Cytotoxic concentration against PRK cells.; conditions: Oryctolagus cuniculus; in short: as §2
Human alphaherpesvirus 1 = assay: Inhibition of HSV-1 induced cytopathicity in PRK cells.
Vaccinia virus = assay: Inhibition of Vaccinia virus induced cytopathicity in PRK cells.; conditions: Orthopoxvirus vaccinia
[7] = system: Vesicular stomatitis virus; assay: Inhibition of Vesicular stomatitis virus induced cytopathicity in PRK cells.
Oryctolagus cuniculus [8] = species on record: Oryctolagus cuniculus; assay: Inhibitory effects on DNA, RNA, and Protein synthesis in rabbit kidney cells was evaluated for incorporation of [4,5-3H]leucine; conditions: read-out: ID50 (the source's name)
Oryctolagus cuniculus [9] = species on record: Oryctolagus cuniculus; assay: Inhibitory effects on DNA, RNA, and Protein synthesis in rabbit kidney cells was evaluated for incorporation of [5-3H]-Urd; conditions: read-out: ID50 (the source's name)
[10] = system: Vesicular stomatitis virus; assay: Inhibition of Vesicular stomatitis virus induced cytopathicity in RK13 cells.; in short: as §1
[11] = system: Vesicular stomatitis virus; assay: Inhibition of Vesicular stomatitis virus induced cytopathicity in T-21 cells.; in short: as §1
Vero = assay: Cytotoxic concentration against Vero cells.; conditions: Chlorocebus sabaeus; in short: as §2
Sindbis virus = assay: Inhibition of Sindbis virus induced cytopathicity in vero cells.
[12] = system: Vesicular stomatitis virus; assay: Inhibition of Vesicular stomatitis virus induced cytopathicity in Vero cells.; in short: as §1
Measles morbillivirus = assay: Inhibition of Measles virus induced cytopathicity in vero cells.
Human respirovirus 3 = assay: Inhibition of parainfluenza virus-3 induced cytopathicity in vero cells.
[13] = system: Mammalian orthoreovirus 1; assay: Inhibition of Reo virus-1 induced cytopathicity in vero cells.
Poliovirus 1 = assay: Inhibition of polio virus 1 induced cytopathicity in HeLa cells.; conditions: Enterovirus C
Oryctolagus cuniculus [14] = species on record: Oryctolagus cuniculus; assay: Inhibitory effects on DNA, RNA, and Protein synthesis in rabbit kidney cells was evaluated for incorporation of [methyl-3H]dThd]; conditions: read-out: ID50 (the source's name)

| SMILES | MIC [1] [µg/mL] | MIC [2] [µg/mL] | MIC [3] [µg/mL] | MIC [4] [µg/mL] | MIC (HK) [µg/mL] | MIC [5] [µg/mL] | MIC (Coxsackievirus B4) [µg/mL] | MIC [6] [µg/mL] | MCC (HeLa) [µg/mL] | MCC (PRK) [µg/mL] | MIC (Human alphaherpesvirus 1) [µg/mL] | MIC (Vaccinia virus) [µg/mL] | MIC [7] [µg/mL] | IC50 (Oryctolagus cuniculus [8]) [µg/mL] | IC50 (Oryctolagus cuniculus [9]) [µg/mL] | MIC [10] [µg/mL] | MIC [11] [µg/mL] | MCC (Vero) [µg/mL] | MIC (Sindbis virus) [µg/mL] | MIC [12] [µg/mL] | also measured |
| --- | --- | --- | --- | --- | --- | --- | --- | --- | --- | --- | --- | --- | --- | --- | --- | --- | --- | --- | --- | --- | --- |
| Nc1ncnc2c1ncn2C[C@H](O)CO [(S)-DHPA] | > 400 | > 400 | > 400 | 15 (≈ 71.7 µM) | 50 (≈ 239 µM) | 4 (≈ 19.1 µM) | > 400 | 30 (≈ 143 µM) | > 400 | > 400 | > 400 | 30 (≈ 143 µM) | 15 (≈ 71.7 µM) | > 400 | > 400 | 150 (≈ 717 µM) | 20 (≈ 95.6 µM) | > 400 | > 400 | 200 (≈ 956 µM) | MIC (Measles morbillivirus): 30 µg/mL (≈ 143 µM); MIC (Human respirovirus 3): 20 µg/mL (≈ 95.6 µM); MIC [13]: 200 µg/mL (≈ 956 µM); MIC (Poliovirus 1): > 400 µg/mL; IC50 (Oryctolagus cuniculus [14]): > 326 µg/mL |
| CC(C)CCOC(=O)C(O)Cn1cnc2c(N)ncnc21 (stereo not given) | 200 (≈ 682 µM) | 70 (≈ 239 µM) | 200 (≈ 682 µM) | 2 (≈ 6.82 µM) | 10 (≈ 34.1 µM) | 1 (≈ 3.41 µM) | > 400 | 3 (≈ 10.2 µM) | 400 | 400 | > 400 | 10 (≈ 34.1 µM) | 3 (≈ 10.2 µM) | 228 (≈ 777 µM) | 29 (≈ 98.9 µM) | 100 (≈ 341 µM) | 1 (≈ 3.41 µM) | 400 | 200 (≈ 682 µM) | 15 (≈ 51.1 µM) | MIC (Measles morbillivirus): 12 µg/mL (≈ 40.9 µM); MIC (Human respirovirus 3): > 200 µg/mL; MIC [13]: 30 µg/mL (≈ 102 µM); MIC (Poliovirus 1): > 400 µg/mL; IC50 (Oryctolagus cuniculus [14]): 114 µg/mL (≈ 389 µM) |
| CC(C)COC(=O)C(O)Cn1cnc2c(N)ncnc21 (stereo not given) | 300 (≈ 1070 µM) | 100 (≈ 358 µM) | 200 (≈ 716 µM) | 5 (≈ 17.9 µM) | 20 (≈ 71.6 µM) | 1 (≈ 3.58 µM) | > 400 | 10 (≈ 35.8 µM) | > 400 | > 400 | > 400 | 3 (≈ 10.7 µM) | 1 (≈ 3.58 µM) | > 277 | 34 (≈ 122 µM) | 30 (≈ 107 µM) | 1 (≈ 3.58 µM) | > 400 | > 400 | 30 (≈ 107 µM) | MIC (Measles morbillivirus): 40 µg/mL (≈ 143 µM); MIC (Human respirovirus 3): 20 µg/mL (≈ 71.6 µM); MIC [13]: 150 µg/mL (≈ 537 µM); MIC (Poliovirus 1): > 400 µg/mL; IC50 (Oryctolagus cuniculus [14]): 242 µg/mL (≈ 866 µM) |
| CCCOC(=O)C(O)Cn1cnc2c(N)ncnc21 (stereo not given) | > 400 | 300 (≈ 1130 µM) | > 400 | 10 (≈ 37.7 µM) | 200 (≈ 754 µM) | 3 (≈ 11.3 µM) | > 400 | 50 (≈ 188 µM) | > 400 | 100 | > 100 | 3 (≈ 11.3 µM) | 1 (≈ 3.77 µM) | > 400 | 168 (≈ 633 µM) | 2 (≈ 7.54 µM) | 7 (≈ 26.4 µM) | > 400 | > 200 | 150 (≈ 565 µM) | MIC (Measles morbillivirus): 100 µg/mL (≈ 377 µM); MIC (Human respirovirus 3): 100 µg/mL (≈ 377 µM); MIC [13]: 200 µg/mL (≈ 754 µM); MIC (Poliovirus 1): > 400 µg/mL; IC50 (Oryctolagus cuniculus [14]): > 276 µg/mL |
| CCCCCOC(=O)C(O)Cn1cnc2c(N)ncnc21 (stereo not given) | > 200 | 100 (≈ 341 µM) | 300 (≈ 1020 µM) | 3 (≈ 10.2 µM) | 20 (≈ 68.2 µM) | 2 (≈ 6.82 µM) | > 400 | 10 (≈ 34.1 µM) | > 400 | 200 | > 200 | 70 (≈ 239 µM) | 10 (≈ 34.1 µM) | 215 (≈ 733 µM) | 21 (≈ 71.6 µM) | 100 (≈ 341 µM) | 1 (≈ 3.41 µM) | 200 | 200 (≈ 682 µM) | 20 (≈ 68.2 µM) | MIC (Measles morbillivirus): 70 µg/mL (≈ 239 µM); MIC (Human respirovirus 3): 70 µg/mL (≈ 239 µM); MIC [13]: 30 µg/mL (≈ 102 µM); MIC (Poliovirus 1): > 400 µg/mL; IC50 (Oryctolagus cuniculus [14]): 151 µg/mL (≈ 515 µM) |
| Nc1ncnc2c1ncn2CC(O)C(=O)OCCO (stereo not given) | > 400 | > 400 | > 400 | 70 (≈ 262 µM) | 200 (≈ 748 µM) | 3 (≈ 11.2 µM) | > 400 | 70 (≈ 262 µM) | > 400 | > 400 | > 400 | 70 (≈ 262 µM) | 30 (≈ 112 µM) | > 400 | > 400 | 100 (≈ 374 µM) | 30 (≈ 112 µM) | > 400 | > 400 | 150 (≈ 561 µM) | MIC (Measles morbillivirus): 30 µg/mL (≈ 112 µM); MIC (Human respirovirus 3): > 200 µg/mL; MIC [13]: > 200 µg/mL; MIC (Poliovirus 1): > 400 µg/mL; IC50 (Oryctolagus cuniculus [14]): > 314 µg/mL |
